Source: PubChem BioAssay (The Scripps Research Institute Molecular Screening Center)
Rows were chosen to be rich in hits. Some 4.6% of all compounds tested hit in one or more screens of this group.
TAAR1 agonist – agonists of human TAAR1; actives 0.99% (n = 360,000); CHO RD-HGA16 TAAR1, Fluo-8 calcium fluorescence; vehicle wells 0%, saturating PEA agonist 100%; Q96RJ0; activation, % at 3 µM;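 active = activation above the mean activation of all test compounds in the run plus 3 SD, cut at about 38% in these data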
Target sequence (Q96RJ0 whole entry, looked up): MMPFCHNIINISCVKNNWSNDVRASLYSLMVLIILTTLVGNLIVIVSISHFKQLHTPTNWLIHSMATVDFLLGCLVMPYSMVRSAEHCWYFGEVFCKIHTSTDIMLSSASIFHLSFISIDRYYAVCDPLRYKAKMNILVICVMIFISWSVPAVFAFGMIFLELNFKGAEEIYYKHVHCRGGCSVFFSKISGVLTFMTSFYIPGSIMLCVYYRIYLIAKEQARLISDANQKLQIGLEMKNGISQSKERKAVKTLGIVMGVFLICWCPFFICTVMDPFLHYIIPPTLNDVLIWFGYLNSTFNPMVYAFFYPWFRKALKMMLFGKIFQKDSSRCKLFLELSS
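Signal – calcium-sensitive Fluo-8 signal, excitation 470-495, emission 515-575 nm · System – RD-HGA16 (CHO) cells co-expressing Gα16 and hTAAR1 · Incubation – 17-24 h seeding, 75 min 37 °C dye, 30 min RT · Compound dosing – 3 µM single concentration · Repeats – no replicates (n 1)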
OX1R antag-1 – blocks the human orexin 1 receptor | AID 434989 | CHO/OX1R cells, Fluo-8 calcium fluorescence, orexin A | O43613 | inhibition, % at 5 µM | actives 0.43% (n = 330,000);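 active = inhibition above its plate's threshold, mean inhibition of all tested compounds on the plate plus 3 SD, cut at about 37% in these data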;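 also: 0% = orexin A challenge wells and 100% = SB-334867-A antagonist wells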
CHO parental Ca – counter-screen: ATP calcium response change in parental CHO cells; actives 0.63% (n = 330,000); AID 463079; inhibition, % at 5.6 µM; parental CHO-K1, ATP-induced calcium, Fluo-8 fluorescence;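 active = inhibition above that plate's mean sample inhibition plus 3 SD, cut at about 26% in these data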;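 also: 0% = ATP-challenged DMSO wells and 100% = DMSO wells without ATP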
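Measured by: calcium-sensitive Fluo-8 fluorescence / Test system: CHO parental line / Controls: ATP-challenged DMSO wells low, unchallenged DMSO wells high / Measure: % inhibition / Compound: single nominal dose of 5.6 µM per compound / Replicates: single well per compound, no replicates / Reagent: ATP as calcium-mobilizing challenge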
GPR7 antag – blocks human GPR7 receptor signaling | GPR7-expressing cells, fluorescence antagonist assay | inhibition, % at 4.4 µM | actives 1.1% (n = 290,000) | AID 1861; in the data active = inhibition above about 16%, passing the limit was not always enough;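 also: cells stimulated with the agonist NPW; 0% = agonist with vehicle and 100% = vehicle without agonist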
Target sequence (P48145 whole entry, looked up): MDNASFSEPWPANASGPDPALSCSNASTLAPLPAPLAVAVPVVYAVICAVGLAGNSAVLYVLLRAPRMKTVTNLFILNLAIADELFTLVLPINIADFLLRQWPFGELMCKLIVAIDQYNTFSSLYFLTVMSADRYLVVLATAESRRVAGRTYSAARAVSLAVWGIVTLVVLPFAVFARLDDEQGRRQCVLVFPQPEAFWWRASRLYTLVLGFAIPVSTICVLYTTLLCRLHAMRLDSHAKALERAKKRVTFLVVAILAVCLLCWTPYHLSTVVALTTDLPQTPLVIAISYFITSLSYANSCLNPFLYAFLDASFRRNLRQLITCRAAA
TAAR1 antag – antagonists of human TAAR1; actives 1.5% (n = 360,000); inhibition, % at 3 µM; CHO RD-HGA16 TAAR1, Fluo-8 calcium fluorescence, antagonist; Q96RJ0;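 active = inhibition above a per-plate cutoff, the mean inhibition of test compounds on that plate plus 3 SD, cut at about 49% in these data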;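 also: 0% = DMSO plus EC80 beta-PEA response and 100% = DMSO alone without agonist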
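Material: RD-HGA16 CHO cells with stable hTAAR1 and Gα16; Dosing: single nominal final test compound concentration of 3 µM; Schedule: seeding 17-24 h prior, 75-min 37 °C, 30-min RT dye loading; Detection: kinetic Fluo-8 calcium fluorescence measurement; Measure: % inhibition from peak post-agonist over basal fluorescence ratio; Benchmarks: vehicle and agonist controls.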
OX1R antag-2 – blocks the human orexin 1 receptor | O43613 | OX1R-expressing cells, FRET antagonist read-out | actives 1.8% (n = 330,000) | inhibition, % at 6.6 µM; in the data active = inhibition mostly above about 38%, no sharp cut-off; inactive = mostly below about 40%;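 also: 0% = agonist challenge alone and 100% = reference antagonist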
Numbers without * were called inactive; . = no result given; ! = not active in a repeat.

SMILES	TAAR1 agonist	OX1R antag-1	CHO parental Ca	GPR7 antag	TAAR1 antag	OX1R antag-2
CCN(CC(=O)Nc1cc(Cl)ccc1C)C(=O)C1CCCCC1	0	-19	6	7	-1	23
O=C(COC(=O)CN1C(=O)NC2(CCCC2)C1=O)Nc1ccc(C(F)(F)F)cc1[N+](=O)[O-]	10	-18	-5	.	29	41*
O=C(CN1C(=O)C(=O)c2ccccc21)OCN1C(=O)c2ccccc2C1=O	0	-10	-8	-6	-16	44*
COc1ccc(CN(C2CCCC2)S(=O)(=O)c2cc(Br)ccc2Br)c(OC)c1	0	.	.	.	-1	.
COC(=O)COn1c(SCC(=O)OC)nc2ccccc2c1=O	9	-8	-11	-12	3	7
COc1cccc(NC(=O)Cn2nnc(C(=O)Nc3ccccc3)c2N)c1	8	-10	-8	-17	-10	8
COc1ccc(/C=C2\Oc3ccccc3C2=O)cc1	13	1	-10	.	0	22
O=C(O)CC1Cc2ccccc2C1C(=O)O (stereo not given)	0	.	.	.	-3	.
O=C(NCC1CCCO1)c1ccc(COCC(F)(F)C(F)F)cc1 (stereo not given)	-2	-6	-1	17*	-8	10
O=C(CN1CCN(c2ccccc2O)CC1)Nc1ccccc1C(=O)NCCc1ccccc1	18	-10	-15	.	61*	19
CC1CN(Cc2cc(=O)[nH]c(C3CC3)n2)CC(C)O1 (stereo not given)	2	-14	-12	-6	-9	1
N/C(=N\OC(=O)c1cc([N+](=O)[O-])ccc1Cl)c1ccccn1	10	-7	-5	-16	-20	46
COc1cccc(C(=O)NCC2CCCN2S(=O)(=O)c2cccs2)c1 (stereo not given)	1	-11	-9	.	0	30
Cc1cc(C(=O)COC(=O)c2ccncc2)c(C)n1CCc1ccc(F)cc1	48*	-12	4	4	10	-1
C[C@@H]1Cn2cnc(C(=O)N3CCN(C(=O)OC(C)(C)C)CC3)c2C(=O)N1	1	.	.	.	-10	.
CCCCNC(=O)C1CCC(CNS(=O)(=O)c2cccc3nsnc23)CC1 (stereo not given)	11	-8	-11	-10	-23	41
CCc1ccc(NC(=O)Nc2cccc(OC)c2)cc1	4	-21	-14	-13	23	17
COc1cccc(Nc2nc(C(N)Cc3ccccc3)cs2)n1 (stereo not given)	52*	.	.	.	29	.
OC(CNCCC1C=Nc2ccccc21)Cn1c2ccc(Cl)cc2c2cc(Cl)ccc21 (stereo not given)	40*	39	56*	6	42	3
Cn1ncc2c(NCCc3ccccc3)nc(Cl)nc21	38*	.	.	.	43	.
CN1CCN(NC(=O)c2ccc(F)cc2)CC1	9	-18	8	2	4	2
COc1cccc(NC(=O)CN(C)C(=O)c2cc(-c3ccco3)nc3ccccc23)c1	13	-24	-16	.	48	35
Cc1nc(Nc2ccc(C(=O)O)cc2)nc(Nc2ccc(C(=O)O)cc2)c1[N+](=O)[O-]	10	-2	1	-11	3	42*
Cc1ccc(S(=O)(=O)NCc2ccncc2)cc1C	5	41*	33*	8	26	64
Cc1cccc(C2(c3cccc(C)c3)CC2C(=O)Nc2ccc([N+](=O)[O-])cc2O)c1 (stereo not given)	3	5	-6	16	58*	40
SMILES	TAAR1 agonist	OX1R antag-1	CHO parental Ca	GPR7 antag	TAAR1 antag	OX1R antag-2
COc1ccc(NC(=O)c2cc(-c3ccco3)on2)cc1	2	5	64*	7	-26	15
O=C1CCC(C(=O)Nc2ccc(Cl)cc2)N1 (stereo not given)	7	-19	-8	-13	5	1
COc1ccc2c(c1)c1nnc(SC)nc1n2C	20	-1	-8	-2	5	48*
O=C(Nc1nc(-c2cccs2)cs1)c1ccc(Cl)cc1	4	-20	-31	-12	-28	50
O=C(CSc1nc2ncc(Cl)cc2[nH]1)Nc1ccccc1-c1ccccc1	2	21	-19	-9	-1	35*
CC(C)[C@H](CO)N(Cc1cccc(F)c1)c1nc(Nc2cccc(Cl)c2)c2ncn(C(C)C)c2n1	53*	33	37*	.	73*	3
CC[C@H](C)[C@@H](C(=O)NCCCCCCCCCCC(=O)N1CCN(C(=O)OC(C)(C)C)CC1)n1cc(CCCCN=C(NC(=O)OC(C)(C)C)NC(=O)OC(C)(C)C)nn1	.	-9	-14	.	.	27
Cc1ccc2c(c1)N(CC(=O)Nc1ncccc1C)C(=O)C(C(C)C)O2 (stereo not given)	3	-20	-13	0	-10	5
COc1ccccc1OCC(=O)Nc1cccc(-c2nnc(-c3ccco3)o2)c1	20	-18	-15	5	42	46*
CC(=O)Nc1ccc(NC(=O)c2cc([N+](=O)[O-])cc([N+](=O)[O-])c2)cc1	7	-9	-5	-15	17	57*
Cc1cc(NC(=O)c2ccc3c(c2)C(=O)N(C2CCCCC2)C3=O)no1	3	-7	-11	3	-15	10
COCC(=O)N1C[C@H]2CON(C)[C@H]2C[C@H]1c1cccc(-c2cc(Cl)cc(Cl)c2)c1	6	.	.	.	-9	.
CC(C)(C)OC(=O)NCCCCCc1cn([C@@H](CO)C(=O)NCCCCCCCCCCC(=O)N2CCN(C(=O)OC(C)(C)C)CC2)nn1	35	74*	96*	.	87*	71*
CCCCN1C(=O)c2ccc(C(=O)OCC(=O)N3CCN(c4ccccc4)CC3)cc2C1=O	2	-26	-24	.	5	2
O=C(CSc1nc2ccccc2[nH]1)NC1CCCc2ccccc21 (stereo not given)	6	-2	-22	-11	33	52
CCC1CCCCN1S(=O)(=O)c1ccc(S(=O)(=O)N(Cc2ccccn2)CC2CCCO2)cc1 (stereo not given)	2	-20	-26	6	-10	17
C=CCOC(=O)C1=C(C)N=C2SCCC(=O)N2C1c1ccc(OC(=O)c2ccco2)cc1 (stereo not given)	18	-4	2	25*	28	6
Cc1ccc(S(=O)(=O)N2CC3(O)CN(C(=O)OC(C)C)N(C(=O)OC(C)C)CC3(OC(=O)NCc3ccccc3F)C2)cc1 (stereo not given)	9	.	.	.	60*	.
CC(=O)Nc1ccc(S(=O)(=O)NNC(=O)c2ccc([N+](=O)[O-])cc2)cc1	-1	-15	-9	-9	-6	19
CCCn1c(SCC(=O)Nc2ccccc2-c2ccccc2)nnc1-c1ccoc1C	1	-12	-9	-2	12	59*
COc1ccc(NS(=O)(=O)c2ccc(-c3cnc(C4CC4)o3)cc2)cc1OC	3	27	55*	28	10	53
O=C(N/N=C\c1cc([N+](=O)[O-])ccc1N1CCCC1)c1ccccn1	-2	-10	-10	-8	8	8
O=C(Nc1ccccc1O)C(c1ccccc1)c1ccccc1	5	23	67*	19	35	14
Cc1ccc(-n2cc(CNCCCn3ccnc3C)c(-c3ccc(F)cc3)n2)cc1	7	-24	-14	-4	1	13
